In assay [1] the target is T1, D(2) dopamine receptor (Homo sapiens, UniProt P14416). Put plainly: Displacement of [3H]-Raclopride from human dopamine D2L receptor expressed in HEK293 cell membranes after 1 hr by microbeta liquid scintillation counting analysis. The essentials: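 HEK293 membranes expressing human D2L. Incubated 1 h at 37°C, rapid filtration. 1 µM (+)butaclamol defined nonspecific binding. Triplicates at 7–8 concentrations, 10⁻¹¹–10⁻⁴ M. Ki via Cheng-Prusoff, ≥3 experiments.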

The target of assay [2] is T2, 5-hydroxytryptamine receptor 1A (Homo sapiens, UniProt P08908).
T2 sequence (P08908 whole entry): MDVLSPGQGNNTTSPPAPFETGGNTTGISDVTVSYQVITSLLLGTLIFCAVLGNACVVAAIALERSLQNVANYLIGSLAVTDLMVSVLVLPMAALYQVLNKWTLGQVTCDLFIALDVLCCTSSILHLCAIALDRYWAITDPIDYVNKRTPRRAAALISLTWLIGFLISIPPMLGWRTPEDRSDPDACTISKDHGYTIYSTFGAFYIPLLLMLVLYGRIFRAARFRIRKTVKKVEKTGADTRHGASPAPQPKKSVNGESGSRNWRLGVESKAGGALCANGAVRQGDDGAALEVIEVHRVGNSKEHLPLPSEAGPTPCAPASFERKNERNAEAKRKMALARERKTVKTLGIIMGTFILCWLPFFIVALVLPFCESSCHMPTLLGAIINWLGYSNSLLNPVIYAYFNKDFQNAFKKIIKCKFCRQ
The experiment in a line: Displacement of [3H]-8-OH-DPAT from human 5-HT1A receptor expressed in HEK293 cell membranes after 1 hr by microbeta liquid scintillation counting analysis. The essentials:
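HEK293 membranes with stably expressed human 5-HT1A, washed by two 35 000 g spins. Buffer 50 mM Tris-HCl, 0.1 mM EDTA, 4 mM MgCl₂, 10 μM pargyline, 0.1% ascorbate. Incubated 1 h at room temperature, then rapid filtration. 10 µM 5-HT defined nonspecific binding. Tested in triplicate over 10⁻¹¹–10⁻⁴ M (7–8 concentrations). Ki via Cheng-Prusoff, mean of ≥3 experiments.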
In general terms: Displacement assays read how much labelled ligand stays bound in the presence of the test substance.

Assay [3] has as its target 5-hydroxytryptamine receptor 2A (Homo sapiens, UniProt P28223). Put plainly: Displacement of [3H]-Ketanserin from human 5-HT2A receptor expressed in HEK293 cell membranes after 1 hr by microbeta liquid scintillation counting analysis. The essentials:
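Competition binding on membranes from HEK293 cells stably expressing human 5-HT2A, prepared by homogenization and two 35 000 g centrifugations. Incubated 1 h at 37°C, then filtered and counted. Triplicate points at 7–8 concentrations, 10⁻¹¹–10⁻⁴ M. Ki from Cheng-Prusoff, ≥3 separate experiments.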

Assay [4] addresses 5-hydroxytryptamine receptor 6 (Homo sapiens, UniProt P50406). The experiment in a line: Displacement of [3H]-LSD from human 5-HT6 receptor expressed in HEK293 cell membranes after 1 hr by microbeta liquid scintillation counting analysis. The essentials: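 Human 5-HT6 stably expressed in HEK293; cell membranes washed by two 35 000 g spins. Buffer 50 mM Tris-HCl, 0.5 mM EDTA, 4 mM MgCl₂. Incubated 1 h at 37°C, filtered. Nonspecific binding with 10 µM methiothepine. 7–8 concentrations (10⁻¹¹–10⁻⁴ M) in triplicate. Ki by Cheng-Prusoff, ≥3 experiments.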

Assay [5] concerns the target T3, 5-hydroxytryptamine receptor 7 (Homo sapiens, UniProt P34969). The experiment in a line: Displacement of [3H]-5-CT from human 5-HT7 receptor expressed in HEK293 cell membranes after 1 hr by microbeta liquid scintillation counting analysis. Put shortly: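 Membranes from HEK293 pellets stably expressing human 5-HT7b, homogenized and centrifuged twice at 35 000 g (4°C) with 15 min 37°C incubation between. Buffer 50 mM Tris-HCl, 4 mM MgCl₂, 10 μM pargyline, 0.1% ascorbate. Incubated 1 h at 37°C, then filtered. Nonspecific binding defined with 10 µM 5-HT. Triplicates at 7–8 concentrations (10⁻¹¹–10⁻⁴ M). Ki by Cheng-Prusoff, ≥3 experiments.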

The target of assay [6] is T1, D(2) dopamine receptor. Put plainly: Antagonist activity at human dopamine D2 receptor expressed in HEK293 cells at 1 uM assessed as inhibition of dopamine-induced cAMP production. It is filed as functional, cell-based. Put shortly: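 Cellular cAMP antagonist assay run by a contract lab on HEK293 cells stably expressing human D2 receptor. Compound tested at 10⁻⁶ M. Result given as % inhibition of the control agonist response to dopamine 30 nM.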

Assay [7] has as its target T4, 5-hydroxytryptamine receptor 1A (Homo sapiens) (UniProt P08908).
T4 sequence (whole entry): T2 sequence (P08908 whole entry)
Put plainly: Antagonist activity at human 5-HT1A receptor expressed in HEK293 cells assessed as inhibition of 8-OH-DPAT-induced cAMP production at 1 uM by fluorescence assay. Format: functional, cell-based. The essentials:
(§1)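 Cellular cAMP functional antagonist assay run by a contract lab. Human 5-HT7 receptor was stably expressed in CHO cells, and human 5-HT1A in HEK293 cells. Read-out was % inhibition of the control agonist response.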
(Cyclic AMP is a second messenger, typically raised through Gs and lowered through Gi signalling.)

For assay [8], the target named is T3, 5-hydroxytryptamine receptor 7. The experiment in a line: Antagonist activity at human 5-HT7 receptor expressed in CHOK1 cells assessed as inhibition of serotonin-induced cAMP production at 1 uM after 30 mins by HTRF assay. Format: functional, cell-based. Put shortly:
as §1

The test system of assay [9] is Mus musculus. Put plainly: Antipsychotic activity in CD-1 mouse assessed as inhibition of MK-801-induced hyperlocomotor activity at 30 mg/kg, ip pretreated with MK-801 for 15 mins followed by compound administration for 60 mins. Format: functional, organism-based. The essentials: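 Male CD-1 mice, tested in the light phase, observer blind. Test compounds i.p. 60 min and MK-801 i.p. 15 min before testing, in distilled water at 10 ml/kg; vehicle controls. After 30 min cage habituation, ambulation recorded by activity monitor for 1 h in 5-min bins. 8–10 animals/group; mean ± SEM, one-way ANOVA with Bonferroni test.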

In assay [10] the test system is Mus musculus. Put plainly: Antidepressant-like activity in Swiss albino mouse assessed as decrease in immobility time at 1.25 mg/kg, ip measured last 4 mins of 6 mins test by forced swim test relative to control. It is filed as functional. More on the design: scale not given: the % may be the effect or the level left. Put shortly:
(§2)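 Male Swiss albino mice (22–26 g), used once, observer blind. Drugs dissolved in distilled water, given i.p. at 10 ml/kg: test compounds 60 min, citalopram 30 min before testing; controls got vehicle. Mice placed 6 min in a cylinder with 10 cm water at 23–25°C; immobility scored over the last 4 min. 7–12 mice/group; one-way ANOVA then Bonferroni.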

The subject of assay [11] is Mus musculus. The experiment in a line: Antidepressant-like activity in Swiss albino mouse assessed as decrease in immobility time at 2.5 mg/kg, ip measured last 4 mins of 6 mins test by forced swim test relative to control. It is filed as functional. Further details: scale not given: the % may be the effect or the level left. The essentials:
as §2

Calls of active or inactive are those of the source. The calls are words filed in the database; no cut-off is given here.

T3 sequence (P34969 whole entry): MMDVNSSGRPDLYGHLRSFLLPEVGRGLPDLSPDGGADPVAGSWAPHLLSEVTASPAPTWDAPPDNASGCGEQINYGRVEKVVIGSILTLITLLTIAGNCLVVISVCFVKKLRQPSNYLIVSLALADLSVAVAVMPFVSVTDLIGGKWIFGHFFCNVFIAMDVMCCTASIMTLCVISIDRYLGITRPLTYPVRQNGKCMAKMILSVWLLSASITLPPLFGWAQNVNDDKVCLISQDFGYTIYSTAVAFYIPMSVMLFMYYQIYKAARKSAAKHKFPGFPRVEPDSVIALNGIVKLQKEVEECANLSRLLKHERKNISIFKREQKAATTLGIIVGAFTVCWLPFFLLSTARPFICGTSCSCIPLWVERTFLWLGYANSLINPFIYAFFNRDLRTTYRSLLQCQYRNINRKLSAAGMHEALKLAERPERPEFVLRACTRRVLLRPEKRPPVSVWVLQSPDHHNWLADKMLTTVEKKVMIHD
T1 sequence (P14416 whole entry): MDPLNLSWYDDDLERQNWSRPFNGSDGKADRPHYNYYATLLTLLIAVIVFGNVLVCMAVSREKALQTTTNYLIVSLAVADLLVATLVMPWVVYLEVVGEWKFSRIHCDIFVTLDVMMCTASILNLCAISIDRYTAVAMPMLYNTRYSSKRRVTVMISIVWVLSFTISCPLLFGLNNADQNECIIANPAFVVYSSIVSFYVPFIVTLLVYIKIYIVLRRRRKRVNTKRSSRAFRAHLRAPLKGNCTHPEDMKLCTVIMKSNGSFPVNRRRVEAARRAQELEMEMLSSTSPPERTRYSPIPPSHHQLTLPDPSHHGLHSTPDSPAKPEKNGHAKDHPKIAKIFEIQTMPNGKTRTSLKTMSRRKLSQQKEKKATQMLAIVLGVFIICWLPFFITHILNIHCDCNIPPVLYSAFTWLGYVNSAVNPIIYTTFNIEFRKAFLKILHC
Sequence of 5-hydroxytryptamine receptor 6 (P50406 whole entry): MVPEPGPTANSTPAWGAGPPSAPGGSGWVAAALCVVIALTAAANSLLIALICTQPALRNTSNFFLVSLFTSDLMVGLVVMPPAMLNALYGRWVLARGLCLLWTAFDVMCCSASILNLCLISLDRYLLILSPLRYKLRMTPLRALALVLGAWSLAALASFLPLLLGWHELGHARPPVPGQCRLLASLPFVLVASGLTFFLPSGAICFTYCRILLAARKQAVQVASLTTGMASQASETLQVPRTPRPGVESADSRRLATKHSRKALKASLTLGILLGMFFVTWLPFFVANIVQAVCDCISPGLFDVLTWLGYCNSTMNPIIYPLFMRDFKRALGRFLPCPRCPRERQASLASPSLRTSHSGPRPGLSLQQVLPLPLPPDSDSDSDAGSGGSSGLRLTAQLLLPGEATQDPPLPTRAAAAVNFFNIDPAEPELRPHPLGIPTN
Sequence of 5-hydroxytryptamine receptor 2A (P28223 whole entry): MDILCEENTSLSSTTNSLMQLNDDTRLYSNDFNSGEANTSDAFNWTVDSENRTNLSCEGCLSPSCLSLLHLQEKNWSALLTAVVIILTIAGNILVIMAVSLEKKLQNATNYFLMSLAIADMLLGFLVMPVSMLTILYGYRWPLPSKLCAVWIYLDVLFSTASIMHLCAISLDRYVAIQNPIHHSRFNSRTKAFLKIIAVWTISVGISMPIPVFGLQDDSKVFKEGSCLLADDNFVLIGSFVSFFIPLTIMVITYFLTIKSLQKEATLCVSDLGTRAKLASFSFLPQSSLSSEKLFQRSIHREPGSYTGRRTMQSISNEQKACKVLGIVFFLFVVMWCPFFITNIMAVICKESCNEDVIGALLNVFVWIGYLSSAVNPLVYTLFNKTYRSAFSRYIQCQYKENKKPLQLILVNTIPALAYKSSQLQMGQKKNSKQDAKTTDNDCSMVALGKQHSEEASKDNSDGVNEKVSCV

In the case of `O=S(=O)(c1cncc2ccccc12)N1CCC(CCN2CCN(c3cccc(Cl)c3)CC2)CC1`, the Ki in [1] came to 0.037 µM; in [2] it was 0.032 µM; in assay [3] it was 0.157 µM; in assay [4], 1.19 µM; in assay [5], 0.018 µM. Besides, the figures for the inhibition in [6], in [7] and in assay [8] were 85%, 69% and 73%, respectively. Further, the inhibition result in assay [9] was “Active”. The Activity in assay [10] amounted to 36%; in assay [11], 32%.

A word on the Ki: it is the equilibrium dissociation constant of an inhibitor or competing ligand from its target. As usually defined, the inhibition is the drop in the measured response relative to a control, in per cent.

For the origin of these results see ChEMBL document CHEMBL4033716, “The impact of the halogen bonding on D2 and 5-HT1A/5-HT7 receptor activity of azinesulfonamides of 4-[(2-ethyl)piperidinyl-1-yl]phenylpiperazines with antipsychotic and antidepressant properties” (Bioorg Med Chem, 2017).
